# Laboratory results reported in ChEMBL document CHEMBL1146543, “New antimycobacterial and antimalarial 8,9-secokaurane diterpenes from Croton kongensis” (J Nat Prod, 2003).
# Key:
# Plasmodium falciparum = experiment: Antimalarial activity against multidrug-resistant Plasmodium falciparum K1 by [3H]hypoxanthine uptake; type: functional, organism-based
# Outline: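 Parasites kept in continuous in vitro culture (Trager–Jensen method); microculture radioisotope assay with growth read as [3H]-hypoxanthine uptake.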
# KB = experiment: Cytotoxicity against human KB cells; type: functional, cell-based
# Outline: (§1)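 Colorimetric cytotoxicity assay run on Vero, KB and BC cell lines, with ellipticine as the reference compound. The result is reported as IC50.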
# [1] = Cytotoxicity against human BC cells; type: functional, cell-based; outline: as §1
# Vero = experiment: Cytotoxicity against african green monkey Vero cells; type: cell-based; conditions: Chlorocebus sabaeus; outline: as §1
# [2] = tested on: Mycobacterium tuberculosis; experiment: Antimycobacterial activity against Mycobacterium tuberculosis H37Ra by Microplate Alamar Blue Assay; type: functional
# Outline: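 Microplate Alamar Blue assay with MIC as the endpoint; isoniazid and kanamycin sulfate were run as reference drugs.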
compound,measurement,setting,value
C[C@@H]1CC[C@H]2[C@@H](C)C(=O)O[C@@H]3O[C@@]4(C)CC[C@@H]1[C@]32OO4 [ARTEMISININ],IC50,Plasmodium falciparum,0.001 µg/mL
Cc1c2ccncc2c(C)c2c1[nH]c1ccccc12 [ELLIPTECINE],IC50,KB,0.2 µg/mL
same,IC50,[1],0.2 µg/mL
same,IC50,Vero,0.2 µg/mL
NC[C@H]1O[C@H](O[C@H]2[C@H](O)[C@@H](O[C@H]3O[C@H](CO)[C@@H](O)[C@H](N)[C@H]3O)[C@H](N)C[C@@H]2N)[C@H](O)[C@@H](O)[C@@H]1O.O=S(=O)(O)O [KANAMYCIN SULFATE],MIC,[2],2 µg/mL
